The Cmax is the peak of the concentration-time curve.

For series [1], the target named is Serine/threonine-protein kinase PRP4 homolog (Homo sapiens) (UniProt Q13523). Put plainly: Binding affinity to wild-type human partial length PRP4 (D657 to I1007 residues) expressed in bacterial expression system assessed as residual binding level at 1 uM by Kinomescan method relative to control.
For series [2], the target named is Ribosomal protein S6 kinase alpha-6 (Homo sapiens) (UniProt Q9UK32). Put plainly: Binding affinity to wild-type human partial length N-terminal RSK4 kinase domain 1 (M1 to E397 residues) expressed in mammalian expression system assessed as residual binding level at 1 uM by Kinomescan method relative to control.
For series [3], the target named is Aurora kinase C (Homo sapiens) (UniProt Q9UQB9). Nature of the series: Binding affinity to wild-type human full length AURKC (M1 to S275 residues) expressed in bacterial expression system assessed as residual binding level at 1 uM by Kinomescan method relative to control.
The subject of series [4] is Mast/stem cell growth factor receptor Kit (Homo sapiens), P10721 [D816H]. Nature of the series: Binding affinity to human partial length KIT D816H mutant (I571 to D952 residues) expressed in mammalian expression system assessed as residual binding level at 1 uM by Kinomescan method relative to control. The gist of the method: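 Kinome-wide selectivity panel run by the KINOMEscan method, with the test compound at a single concentration of 1 μM. Wild-type and mutant kinases were profiled in the same screen.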

For series [5], the target named is Myosin light chain kinase 2, skeletal/cardiac muscle (Homo sapiens) (UniProt Q9H1R3). Put plainly: Binding affinity to wild-type human partial length MYLK2 (D258 to K570 residues) expressed in bacterial expression system assessed as residual binding level at 1 uM by Kinomescan method relative to control.
The target in series [6] is Receptor tyrosine-protein kinase erbB-2 (Homo sapiens, UniProt P04626). Nature of the series: Binding affinity to wild-type human partial length ERBB2 (K646 to V1225 residues) expressed in mammalian expression system assessed as residual binding level at 1 uM by Kinomescan method relative to control.
Series [7] deals with Activin receptor type-2A (Homo sapiens) (UniProt P27037). Put plainly: Binding affinity to wild-type human ACVR2A (V171 to T499 residues) expressed in bacterial expression system assessed as residual binding level at 1 uM by Kinomescan method relative to control.
Series [8] addresses Dual specificity tyrosine-phosphorylation-regulated kinase 1A (Homo sapiens) (UniProt Q13627). Nature of the series: Binding affinity to wild-type human partial length DYRK1A (H129 to S509 residues) expressed in mammalian expression system assessed as residual binding level at 1 uM by Kinomescan method relative to control.
The target in series [9] is Receptor tyrosine-protein kinase erbB-4 (Homo sapiens, UniProt Q15303). Put plainly: Binding affinity to wild-type human partial length ERBB4 (L690 to K994 residues) expressed in bacterial expression system assessed as residual binding level at 1 uM by Kinomescan method relative to control.
Series [10] concerns the target Mitogen-activated protein kinase 15 (Homo sapiens) (UniProt Q8TD08). Nature of the series: Binding affinity to wild-type human partial length ERK8 (M1 to P437 residues) expressed in bacterial expression system assessed as residual binding level at 1 uM by Kinomescan method relative to control.
Series [11] addresses Mitogen-activated protein kinase kinase kinase kinase 3 (Homo sapiens) (UniProt Q8IVH8). Nature of the series: Binding affinity to wild-type human partial length MAP4K3 (M1 to D301 residues) expressed in bacterial expression system assessed as residual binding level at 1 uM by Kinomescan method relative to control.
The target in series [12] is Myosin light chain kinase (Homo sapiens) (UniProt Q32MK0). Nature of the series: Binding affinity to wild-type human partial length MLCK (D488 to K800 residues) expressed in bacterial expression system assessed as residual binding level at 1 uM by Kinomescan method relative to control.
Series [13] addresses Inhibitor of nuclear factor kappa-B kinase subunit epsilon (Homo sapiens) (UniProt Q14164). Put plainly: Binding affinity to wild-type human full length IKK-epsilon (M1 to V716 residues) expressed in mammalian expression system assessed as residual binding level at 1 uM by Kinomescan method relative to control. The gist of the method:
(§1)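 Single-point kinome-wide KINOMEscan binding panel, test compound at 1 μM, run by the provider's standard protocol.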

In series [14] the target is Rhodopsin kinase GRK1 (Homo sapiens) (UniProt Q15835). Nature of the series: Binding affinity to wild-type human full length GRK1 (M1 to S563 residues) expressed in mammalian expression system assessed as residual binding level at 1 uM by Kinomescan method relative to control. The gist of the method:
as §1

Series [15] deals with Serine/threonine-protein kinase PAK 2 (Homo sapiens) (UniProt Q13177). Put plainly: Binding affinity to wild-type human partial length PAK2 (P151 to R525 residues) expressed in bacterial expression system assessed as residual binding level at 1 uM by Kinomescan method relative to control.
In series [16] the test system is Phosphatidylinositol 4,5-bisphosphate 3-kinase catalytic subunit alpha isoform (Homo sapiens), P42336 [H1047Y]. Put plainly: Binding affinity to human partial length PIK3CA H1047Y mutant (R108 to N1068 residues) expressed in mammalian expression system assessed as residual binding level at 1 uM by Kinomescan method relative to control.
The target of series [17] is Angiopoietin-1 receptor (Homo sapiens) (UniProt Q02763). Nature of the series: Binding affinity to wild-type human partial length TIE2 (N804 to T1112 residues) expressed in bacterial expression system assessed as residual binding level at 1 uM by Kinomescan method relative to control.
In series [18] the target is Serine/threonine-protein kinase 32B (Homo sapiens) (UniProt Q9NY57). Nature of the series: Binding affinity to wild-type human full length YANK2 (M1 to S414 residues) expressed in bacterial expression system assessed as residual binding level at 1 uM by Kinomescan method relative to control.
Series [19] has as its system Phosphatidylinositol 4,5-bisphosphate 3-kinase catalytic subunit alpha isoform (Homo sapiens), P42336 [E545A]. Put plainly: Binding affinity to human partial length PIK3CA E545A mutant (R108 to N1068 residues) expressed in mammalian expression system assessed as residual binding level at 1 uM by Kinomescan method relative to control.
Series [20] deals with Dual specificity protein kinase CLK3 (Homo sapiens) (UniProt P49761). Nature of the series: Binding affinity to wild-type human full length CLK3 (M1 to R490 residues) expressed in bacterial expression system assessed as residual binding level at 1 uM by Kinomescan method relative to control.
Series [21] can be described thus: Cmax in mouse at 10 mg/kg, po. The conditions noted are these: in vivo. On the set-up: dose 10 mg/kg, route oral. It counts as ADME, organism-based.
For series [22], the target named is Ephrin type-B receptor 1 (Homo sapiens) (UniProt P54762). Nature of the series: Binding affinity to wild-type human partial length EPHB1 (P589 to T911 residues) expressed in bacterial expression system assessed as residual binding level at 1 uM by Kinomescan method relative to control.
Series [23] addresses Fibroblast growth factor receptor 1 (Homo sapiens) (UniProt P11362). Put plainly: Binding affinity to wild-type human partial length FGFR1 (P357 to V669 residues) expressed in bacterial expression system assessed as residual binding level at 1 uM by Kinomescan method relative to control.
Series [24] deals with Non-receptor tyrosine-protein kinase TNK1 (Homo sapiens) (UniProt Q13470). Nature of the series: Binding affinity to wild-type human full length TNK1 (M1 to P661 residues) expressed in bacterial expression system assessed as residual binding level at 1 uM by Kinomescan method relative to control.
Sequence of Non-receptor tyrosine-protein kinase TNK1 (Homo sapiens) (Q13470 whole entry, the tested form may be a part): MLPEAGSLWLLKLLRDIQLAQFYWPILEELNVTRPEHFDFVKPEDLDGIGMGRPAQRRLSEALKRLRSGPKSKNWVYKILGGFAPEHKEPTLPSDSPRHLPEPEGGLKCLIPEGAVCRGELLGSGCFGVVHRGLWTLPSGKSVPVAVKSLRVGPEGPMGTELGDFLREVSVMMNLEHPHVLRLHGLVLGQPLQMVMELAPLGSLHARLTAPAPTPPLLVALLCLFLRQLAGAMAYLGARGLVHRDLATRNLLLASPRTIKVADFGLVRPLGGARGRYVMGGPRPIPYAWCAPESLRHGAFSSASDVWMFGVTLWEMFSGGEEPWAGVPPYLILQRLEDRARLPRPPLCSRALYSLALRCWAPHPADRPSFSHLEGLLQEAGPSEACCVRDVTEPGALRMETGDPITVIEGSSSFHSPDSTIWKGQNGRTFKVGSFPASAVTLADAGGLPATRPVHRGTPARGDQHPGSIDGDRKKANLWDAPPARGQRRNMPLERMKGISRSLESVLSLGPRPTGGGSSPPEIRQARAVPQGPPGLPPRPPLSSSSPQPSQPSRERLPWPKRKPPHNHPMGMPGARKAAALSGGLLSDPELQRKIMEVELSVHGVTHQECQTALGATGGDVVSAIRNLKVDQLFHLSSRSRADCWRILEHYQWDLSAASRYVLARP

Sequence of Ephrin type-B receptor 1 (Homo sapiens) (P54762 whole entry, the tested form may be a part): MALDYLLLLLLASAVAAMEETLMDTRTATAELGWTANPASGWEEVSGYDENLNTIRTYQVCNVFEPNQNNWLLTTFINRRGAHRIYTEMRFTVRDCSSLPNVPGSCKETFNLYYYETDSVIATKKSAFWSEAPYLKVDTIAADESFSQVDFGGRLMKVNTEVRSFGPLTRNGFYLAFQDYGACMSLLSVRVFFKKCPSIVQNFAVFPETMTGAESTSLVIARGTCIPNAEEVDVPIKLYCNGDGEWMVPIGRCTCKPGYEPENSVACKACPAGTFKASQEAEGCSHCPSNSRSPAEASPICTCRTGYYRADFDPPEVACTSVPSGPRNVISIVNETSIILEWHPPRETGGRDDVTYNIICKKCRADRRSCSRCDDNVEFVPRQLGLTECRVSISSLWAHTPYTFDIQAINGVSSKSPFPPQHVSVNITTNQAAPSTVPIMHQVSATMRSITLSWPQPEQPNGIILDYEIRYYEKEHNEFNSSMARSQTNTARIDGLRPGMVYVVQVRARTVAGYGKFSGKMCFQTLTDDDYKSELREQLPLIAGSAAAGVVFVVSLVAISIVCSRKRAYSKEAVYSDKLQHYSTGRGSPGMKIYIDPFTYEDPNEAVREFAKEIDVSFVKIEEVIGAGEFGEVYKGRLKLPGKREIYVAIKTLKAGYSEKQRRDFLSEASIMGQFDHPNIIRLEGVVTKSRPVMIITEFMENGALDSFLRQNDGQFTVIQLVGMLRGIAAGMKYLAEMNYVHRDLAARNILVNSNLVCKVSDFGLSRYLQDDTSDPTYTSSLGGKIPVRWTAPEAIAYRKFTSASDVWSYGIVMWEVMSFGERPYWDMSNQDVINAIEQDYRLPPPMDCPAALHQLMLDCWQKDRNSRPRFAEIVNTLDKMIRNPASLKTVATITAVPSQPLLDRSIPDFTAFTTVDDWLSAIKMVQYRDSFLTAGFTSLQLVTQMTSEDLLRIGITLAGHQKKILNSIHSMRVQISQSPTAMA
Sequence of Dual specificity protein kinase CLK3 (Homo sapiens) (P49761 whole entry, looked up, the tested form may be a part): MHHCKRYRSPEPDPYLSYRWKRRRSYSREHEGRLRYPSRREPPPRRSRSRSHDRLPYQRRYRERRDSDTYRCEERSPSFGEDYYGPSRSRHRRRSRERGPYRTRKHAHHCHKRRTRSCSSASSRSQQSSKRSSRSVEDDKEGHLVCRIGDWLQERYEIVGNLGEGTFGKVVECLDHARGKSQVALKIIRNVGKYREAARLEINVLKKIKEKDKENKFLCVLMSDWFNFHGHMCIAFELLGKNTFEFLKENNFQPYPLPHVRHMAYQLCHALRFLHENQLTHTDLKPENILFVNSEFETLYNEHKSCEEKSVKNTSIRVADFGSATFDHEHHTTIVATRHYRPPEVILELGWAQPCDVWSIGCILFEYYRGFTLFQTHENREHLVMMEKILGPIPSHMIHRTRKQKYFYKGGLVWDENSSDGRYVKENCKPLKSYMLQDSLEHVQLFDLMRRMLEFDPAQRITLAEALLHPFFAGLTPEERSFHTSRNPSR
Sequence of Angiopoietin-1 receptor (Homo sapiens) (Q02763 whole entry, the tested form may be a part): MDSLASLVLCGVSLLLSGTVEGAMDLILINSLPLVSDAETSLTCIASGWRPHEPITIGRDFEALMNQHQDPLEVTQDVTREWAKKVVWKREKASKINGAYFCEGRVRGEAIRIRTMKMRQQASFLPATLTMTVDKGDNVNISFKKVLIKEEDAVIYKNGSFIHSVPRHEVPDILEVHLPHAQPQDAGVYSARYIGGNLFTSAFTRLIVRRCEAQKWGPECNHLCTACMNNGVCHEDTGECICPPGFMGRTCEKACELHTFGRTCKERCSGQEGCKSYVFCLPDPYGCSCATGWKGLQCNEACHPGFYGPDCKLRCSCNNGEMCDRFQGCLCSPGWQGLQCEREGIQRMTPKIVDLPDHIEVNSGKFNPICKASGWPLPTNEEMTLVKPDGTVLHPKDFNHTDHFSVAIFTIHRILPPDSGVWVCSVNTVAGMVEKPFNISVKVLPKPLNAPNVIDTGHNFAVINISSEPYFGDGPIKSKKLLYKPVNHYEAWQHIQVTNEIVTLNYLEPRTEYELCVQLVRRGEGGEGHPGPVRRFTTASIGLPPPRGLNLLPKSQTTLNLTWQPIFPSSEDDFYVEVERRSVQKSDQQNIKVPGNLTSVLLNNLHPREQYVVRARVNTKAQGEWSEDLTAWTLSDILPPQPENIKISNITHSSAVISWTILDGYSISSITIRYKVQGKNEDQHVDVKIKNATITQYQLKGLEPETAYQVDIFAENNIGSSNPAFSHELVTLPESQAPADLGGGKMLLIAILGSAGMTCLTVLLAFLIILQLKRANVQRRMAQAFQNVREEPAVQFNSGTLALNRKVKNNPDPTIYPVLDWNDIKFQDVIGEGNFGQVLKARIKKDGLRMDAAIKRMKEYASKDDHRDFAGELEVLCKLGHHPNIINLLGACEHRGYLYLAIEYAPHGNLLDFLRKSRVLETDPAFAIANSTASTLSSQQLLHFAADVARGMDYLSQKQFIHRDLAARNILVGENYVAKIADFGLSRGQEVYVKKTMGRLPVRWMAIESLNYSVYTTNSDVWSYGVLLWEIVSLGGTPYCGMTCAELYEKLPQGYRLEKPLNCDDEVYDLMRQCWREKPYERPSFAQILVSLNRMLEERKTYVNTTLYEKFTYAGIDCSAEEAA
Sequence of Serine/threonine-protein kinase PAK 2 (Homo sapiens) (Q13177 whole entry, the tested form may be a part, canonical isoform): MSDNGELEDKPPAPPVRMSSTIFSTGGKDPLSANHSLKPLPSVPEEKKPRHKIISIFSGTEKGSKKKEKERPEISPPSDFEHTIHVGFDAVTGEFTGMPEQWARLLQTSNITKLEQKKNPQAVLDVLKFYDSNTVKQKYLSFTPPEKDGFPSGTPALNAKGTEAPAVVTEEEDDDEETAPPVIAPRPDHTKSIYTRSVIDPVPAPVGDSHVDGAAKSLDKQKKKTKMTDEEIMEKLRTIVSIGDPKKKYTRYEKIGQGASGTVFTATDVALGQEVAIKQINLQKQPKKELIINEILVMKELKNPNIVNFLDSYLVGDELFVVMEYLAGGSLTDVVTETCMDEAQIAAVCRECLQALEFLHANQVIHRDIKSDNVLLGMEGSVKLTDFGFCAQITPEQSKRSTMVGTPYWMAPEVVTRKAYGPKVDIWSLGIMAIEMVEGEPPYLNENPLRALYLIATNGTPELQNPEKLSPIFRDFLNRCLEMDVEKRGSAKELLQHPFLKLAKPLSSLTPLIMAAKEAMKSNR
Sequence of Mitogen-activated protein kinase 15 (Homo sapiens) (Q8TD08 whole entry, the tested form may be a part): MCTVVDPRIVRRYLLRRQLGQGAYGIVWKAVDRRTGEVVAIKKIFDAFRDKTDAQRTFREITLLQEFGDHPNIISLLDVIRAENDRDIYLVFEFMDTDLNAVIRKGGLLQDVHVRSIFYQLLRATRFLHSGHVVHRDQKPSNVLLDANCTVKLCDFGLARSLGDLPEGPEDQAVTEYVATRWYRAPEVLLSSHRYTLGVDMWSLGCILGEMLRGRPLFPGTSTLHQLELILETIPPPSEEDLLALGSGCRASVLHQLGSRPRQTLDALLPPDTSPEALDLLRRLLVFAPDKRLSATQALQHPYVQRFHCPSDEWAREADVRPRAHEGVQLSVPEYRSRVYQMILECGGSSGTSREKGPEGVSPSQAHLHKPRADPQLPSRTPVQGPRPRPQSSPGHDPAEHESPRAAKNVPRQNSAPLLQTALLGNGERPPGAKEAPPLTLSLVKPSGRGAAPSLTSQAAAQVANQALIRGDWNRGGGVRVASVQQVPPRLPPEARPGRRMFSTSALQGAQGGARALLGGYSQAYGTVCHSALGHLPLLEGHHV
Sequence of Myosin light chain kinase 2, skeletal/cardiac muscle (Homo sapiens) (Q9H1R3 whole entry, the tested form may be a part): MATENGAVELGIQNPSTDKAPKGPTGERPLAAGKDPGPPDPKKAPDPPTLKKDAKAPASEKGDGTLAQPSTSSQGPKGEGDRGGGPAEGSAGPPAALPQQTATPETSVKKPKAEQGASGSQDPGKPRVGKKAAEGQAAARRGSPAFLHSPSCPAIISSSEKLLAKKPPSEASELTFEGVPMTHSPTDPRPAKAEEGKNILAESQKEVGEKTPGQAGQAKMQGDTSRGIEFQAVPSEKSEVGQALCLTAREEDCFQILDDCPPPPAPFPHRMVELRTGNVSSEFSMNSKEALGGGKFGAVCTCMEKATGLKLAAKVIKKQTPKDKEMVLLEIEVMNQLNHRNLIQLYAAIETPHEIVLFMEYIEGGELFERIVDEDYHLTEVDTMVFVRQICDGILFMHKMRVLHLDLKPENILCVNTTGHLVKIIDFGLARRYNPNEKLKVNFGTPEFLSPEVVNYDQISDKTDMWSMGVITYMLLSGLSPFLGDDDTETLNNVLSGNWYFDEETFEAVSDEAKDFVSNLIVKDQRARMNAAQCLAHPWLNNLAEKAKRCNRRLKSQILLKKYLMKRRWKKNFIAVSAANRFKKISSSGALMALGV

In the case of `C=CC(=O)Nc1cc(Nc2ncc(Cl)c(Nc3ccccc3S(=O)(=O)C(C)C)n2)c(OC)cc1N(C)CCN(C)C`, the Activity in series [1] worked out at 82%; in series [2] it was 15%; in series [3], 8.2%; in series [4], 41%; in [5], 77%; in series [6], 0%. Moreover, the Activity in [7] came out at 96%; in series [8], 71%; in series [9] it was 0%; in series [10], 73%; in [11] it was 3.3%; in series [12], 100%. Moreover, the Activity in series [13] was determined as 21%; in [14], 28%; in series [15], 62%; in [16], 100%; in series [17], 20%; in [18] it was 2.4%. For the same compound, the Activity in [19] amounted to 83%; in series [20] it was 23%; in [22], 38%; in series [23], 3.7%; in series [24] it was 3.3%. This compound also yielded a Cmax in series [21] of 520 ng/mL.
